In ChEMBL document CHEMBL6083196, “Synthesis and cytotoxic activity of madecassic acid-silybin conjugate compounds in liver cancer cells” (2024):

These compounds were tested on HepG2 (assay: Cytotoxicity against human HepG2 cells incubated for 96 hrs by MTT assay).
Format: functional
Summary of the method: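 Cells grown in DMEM with 10% FBS and 1% antibiotic at 37 °C, 5% CO2. Trypsinised, seeded at 3 × 10^4 cells per mL, treated over an eight-point titration for 96 h. MTT (0.5 mg mL−1) added for 4 h at 37 °C, formazan dissolved in DMSO, absorbance read at 570 nm. GI50 is the concentration halving the MTT signal versus untreated control. Ellipticine served as reference; n ≥ 3 repeats.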
`COc1cc([C@H]2Oc3cc([C@H]4Oc5cc(O)cc(O)c5C(=O)[C@@H]4OC(=O)CCNC(=O)[C@]45CC[C@@H](C)[C@H](C)[C@H]4C4=CC[C@@H]6[C@@]7(C)C[C@@H](OC(C)=O)[C@H](OC(C)=O)[C@@](C)(COC(C)=O)[C@@H]7[C@H](O)C[C@@]6(C)[C@]4(C)CC5)ccc3O[C@@H]2CO)ccc1O` gave a GI50 of 141 µM.
`COc1cc([C@H]2Oc3cc([C@H]4Oc5cc(OC(C)=O)cc(OC(C)=O)c5C(=O)[C@@H]4OC(=O)CNC(=O)[C@]45CC[C@@H](C)[C@H](C)[C@H]4C4=CC[C@@H]6[C@@]7(C)C[C@@H](OC(C)=O)[C@H](OC(C)=O)[C@@](C)(COC(C)=O)[C@@H]7[C@H](O)C[C@@]6(C)[C@]4(C)CC5)ccc3O[C@@H]2COC(C)=O)ccc1OC(C)=O` was tested, and the GI50 was 122 µM.
In the case of `COc1cc([C@H]2Oc3cc([C@H]4Oc5cc(OC(C)=O)cc(OC(C)=O)c5C(=O)[C@@H]4OC(=O)CCNC(=O)[C@]45CC[C@@H](C)[C@H](C)[C@H]4C4=CC[C@@H]6[C@@]7(C)C[C@@H](OC(C)=O)[C@H](OC(C)=O)[C@@](C)(COC(C)=O)[C@@H]7[C@H](O)C[C@@]6(C)[C@]4(C)CC5)ccc3O[C@@H]2COC(C)=O)ccc1OC(C)=O`, the GI50 is reported as 360 µM.
For `COc1cc([C@H]2Oc3cc(-c4cc(=O)c5c(O)cc(OC(=O)[C@]67CC[C@@H](C)[C@H](C)[C@H]6C6=CC[C@@H]8[C@@]9(C)C[C@@H](OC(C)=O)[C@H](OC(C)=O)[C@@](C)(COC(C)=O)[C@@H]9[C@H](O)C[C@@]8(C)[C@]6(C)CC7)cc5o4)ccc3O[C@@H]2CO)ccc1O`, the GI50 was > 500 µM.
Compound `COc1cc([C@H]2Oc3cc(-c4oc5cc(OC(C)=O)cc(OC(C)=O)c5c(=O)c4OC(=O)[C@]45CC[C@@H](C)[C@H](C)[C@H]4C4=CC[C@@H]6[C@@]7(C)C[C@@H](OC(C)=O)[C@H](OC(C)=O)[C@@](C)(COC(C)=O)[C@@H]7[C@H](O)C[C@@]6(C)[C@]4(C)CC5)ccc3O[C@@H]2COC(C)=O)ccc1OC(C)=O` has a GI50 of 471 µM.
`COc1cc([C@H]2Oc3cc([C@H]4Oc5cc(OC(C)=O)cc(OC(C)=O)c5C(=O)[C@@H]4OC(=O)CNC(=O)[C@]45CC[C@@H](C)[C@H](C)[C@H]4C4=CC[C@@H]6[C@@]7(C)C[C@@H](OC(C)=O)[C@H](OC(C)=O)[C@@](C)(COC(C)=O)C7=CC[C@@]6(C)[C@]4(C)CC5)ccc3O[C@@H]2COC(C)=O)ccc1OC(C)=O` was tested, and the GI50 was 243 µM.
In the case of `COc1cc([C@H]2Oc3cc([C@H]4Oc5cc(O)cc(O)c5C(=O)[C@@H]4OC(=O)CNC(=O)[C@]45CC[C@@H](C)[C@H](C)[C@H]4C4=CC[C@@H]6[C@@]7(C)C[C@@H](OC(C)=O)[C@H](OC(C)=O)[C@@](C)(COC(C)=O)C7=CC[C@@]6(C)[C@]4(C)CC5)ccc3O[C@@H]2CO)ccc1O`, the GI50 is reported as 174 µM.
`COc1cc([C@H]2Oc3cc([C@H]4Oc5cc(O)cc(O)c5C(=O)[C@@H]4OC(=O)CCNC(=O)[C@]45CC[C@@H](C)[C@H](C)[C@H]4C4=CC[C@@H]6[C@@]7(C)C[C@@H](OC(C)=O)[C@H](OC(C)=O)[C@@](C)(COC(C)=O)C7=CC[C@@]6(C)[C@]4(C)CC5)ccc3O[C@@H]2CO)ccc1O` was tested, and the GI50 was 344 µM.
For `CC(=O)OC[C@@]1(C)[C@@H]2[C@H](O)C[C@]3(C)[C@H](CC=C4[C@@H]5[C@@H](C)[C@H](C)CC[C@]5(C(=O)O)CC[C@]43C)[C@@]2(C)C[C@@H](OC(C)=O)[C@@H]1OC(C)=O`, the GI50 was 44.1 µM.
Work on `CC(=O)OC[C@@]1(C)C2=CC[C@]3(C)C(CC=C4[C@@H]5[C@@H](C)[C@H](C)CC[C@]5(C(=O)O)CC[C@]43C)[C@@]2(C)C[C@@H](OC(C)=O)[C@@H]1OC(C)=O` (some centres not stated) yielded a GI50 of 38.5 µM.
`COc1cc([C@H]2Oc3cc([C@H]4Oc5cc(OC(C)=O)cc(OC(C)=O)c5C(=O)[C@@H]4OC(=O)CCCCCCCCCCNC(=O)[C@]45CC[C@@H](C)[C@H](C)[C@H]4C4=CC[C@@H]6[C@@]7(C)C[C@@H](OC(C)=O)[C@H](OC(C)=O)[C@@](C)(COC(C)=O)[C@@H]7[C@H](O)C[C@@]6(C)[C@]4(C)CC5)ccc3O[C@@H]2COC(C)=O)ccc1OC(C)=O` was tested, and the GI50 was 199 µM.
With `COc1cc([C@H]2Oc3cc([C@H]4Oc5cc(OC(=O)[C@]67CC[C@@H](C)[C@H](C)[C@H]6C6=CC[C@@H]8[C@@]9(C)C[C@@H](OC(C)=O)[C@H](OC(C)=O)[C@@](C)(COC(C)=O)[C@@H]9[C@H](O)C[C@@]8(C)[C@]6(C)CC7)cc(O)c5C(=O)[C@@H]4O)ccc3O[C@@H]2CO)ccc1O` the GI50 was > 500 µM.
`COc1cc([C@H]2Oc3cc([C@H]4Oc5cc(O)cc(O)c5C(=O)[C@@H]4OC(=O)CCCCCCCCCCNC(=O)[C@]45CC[C@@H](C)[C@H](C)[C@H]4C4=CC[C@@H]6[C@@]7(C)C[C@@H](OC(C)=O)[C@H](OC(C)=O)[C@@](C)(COC(C)=O)[C@@H]7[C@H](O)C[C@@]6(C)[C@]4(C)CC5)ccc3O[C@@H]2CO)ccc1O` showed a GI50 of 383 µM.
With `COc1cc([C@H]2Oc3cc([C@H]4Oc5cc(OC(C)=O)cc(OC(C)=O)c5C(=O)[C@@H]4OC(=O)CCNC(=O)[C@]45CC[C@@H](C)[C@H](C)[C@H]4C4=CC[C@@H]6[C@@]7(C)C[C@@H](OC(C)=O)[C@H](OC(C)=O)[C@@](C)(COC(C)=O)C7=CC[C@@]6(C)[C@]4(C)CC5)ccc3O[C@@H]2COC(C)=O)ccc1OC(C)=O` the GI50 was 352 µM.
With `COc1cc([C@H]2Oc3cc(-c4oc5cc(O)cc(O)c5c(=O)c4OC(=O)[C@]45CC[C@@H](C)[C@H](C)[C@H]4C4=CC[C@@H]6[C@@]7(C)C[C@@H](OC(C)=O)[C@H](OC(C)=O)[C@@](C)(COC(C)=O)[C@@H]7[C@H](O)C[C@@]6(C)[C@]4(C)CC5)ccc3O[C@@H]2CO)ccc1O` the GI50 was 217 µM.
Work on `Cc1c2ccncc2c(C)c2c1[nH]c1ccccc12` [ELLIPTECINE] yielded a GI50 of 0.42 µM.
Compound `COc1cc([C@H]2Oc3cc([C@H]4Oc5cc(O)cc(O)c5C(=O)[C@@H]4O)ccc3O[C@@H]2CO)ccc1O` [SILYBIN A] has a GI50 of 285 µM.
